Experimental data: ChEMBL document CHEMBL1141655, “Structure-activity relationships of Bak derived peptides: affinity and specificity modulations by amino acid replacement” (Eur J Med Chem, 2008)

How the values were obtained:
Bcl-2-like protein 1 = Bcl-2-like protein 1 (Homo sapiens, UniProt Q07817); assay: Binding affinity to recombinant Bcl-XL expressed in Escherichia coli BL21 by fluorescence polarization assay
[1] = Selectivity ratio of EC50 for recombinant Bcl-2 to EC50 for recombinant Bcl-XL
[2] = target: Apoptosis regulator Bcl-2 (Homo sapiens, UniProt P10415); assay: Binding affinity to recombinant Bcl-2 expressed in Escherichia coli BL21 by fluorescence polarization assay
Chain of Apoptosis regulator Bcl-2 (P10415 whole entry): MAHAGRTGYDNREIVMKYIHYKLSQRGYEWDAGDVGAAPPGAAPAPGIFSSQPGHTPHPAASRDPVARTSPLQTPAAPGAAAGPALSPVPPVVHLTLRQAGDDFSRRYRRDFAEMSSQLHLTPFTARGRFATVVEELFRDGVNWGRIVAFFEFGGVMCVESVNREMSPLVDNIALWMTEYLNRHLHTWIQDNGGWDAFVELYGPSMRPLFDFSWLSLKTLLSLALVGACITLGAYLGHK
Summary of the method: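 GST-Bcl-2 lacking C-terminal 21 residues, glutathione-resin purified, dialysed into 20 mM phosphate pH 7.4, 1 mM EDTA, 50 mM NaCl. Competition FP: fluorescein N-terminal Bak BH3 probe 15 nM, protein 1 µM, peptide final 10^-9 to 10^-4 M with 0.05% pluronic acid; 30 min room temperature; ex 485/em 535 nm, mP. EC50 from sigmoidal dose-response, n = 2, triplicate.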

Chain of Bcl-2-like protein 1 (Q07817 whole entry): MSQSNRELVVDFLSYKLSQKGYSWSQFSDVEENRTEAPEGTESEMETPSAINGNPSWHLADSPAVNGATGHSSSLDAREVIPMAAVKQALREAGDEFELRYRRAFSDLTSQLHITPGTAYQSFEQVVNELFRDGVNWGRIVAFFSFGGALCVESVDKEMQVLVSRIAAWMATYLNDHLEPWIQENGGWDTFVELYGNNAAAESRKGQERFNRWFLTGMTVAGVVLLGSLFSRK

EC50 (Bcl-2-like protein 1) [µM] | Ratio EC50 [1] | EC50 [2] [µM] | SMILES
0.375 | 7 | 2.8 | CC[C@H](C)[C@H](NC(=O)[C@H](C)NC(=O)[C@H](CC(C)C)NC(=O)[C@H](CCC(N)=O)NC(=O)[C@H](CCCNC(=N)N)NC(=O)CNC(=O)[C@@H](NC(=O)[C@H](CCC(N)=O)NC(=O)CN)C(C)C)C(=O)N[C@@H](Cc1c[nH]c2ccccc12)C(=O)NCC(=O)N[C@@H](CC(=O)O)C(=O)N[C@@H](CC(=O)O)C(=O)N[C@H](C(=O)N[C@@H](CC(N)=O)C(=O)N[C@@H](CCCNC(=N)N)C(=O)O)[C@@H](C)CC
0.127 | 133 | 17 | CC[C@H](C)[C@H](NC(=O)[C@H](C)NC(=O)[C@H](Cc1ccc2ccccc2c1)NC(=O)[C@H](CCC(N)=O)NC(=O)[C@H](CCCNC(=N)N)NC(=O)CNC(=O)[C@@H](NC(=O)[C@H](CCC(N)=O)NC(=O)CN)C(C)C)C(=O)N[C@H](C(=O)NCC(=O)N[C@@H](CC(=O)O)C(=O)N[C@@H](CC(=O)O)C(=O)N[C@H](C(=O)N[C@@H](CC(N)=O)C(=O)N[C@@H](CCCNC(=N)N)C(=O)O)[C@@H](C)CC)[C@@H](C)CC
